KLK7 zymogen act – activates the human kallikrein-7 zymogen; P49862; purified proKLK7, EDANS-DABCYL substrate fluorescence; 100% is mature enzyme control, 0% vehicle; activation, % at 7 µM; hit rate 0.9% among 370,000; AID 652039;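 active = activation above the mean of all tested compounds plus 3 SD, computed per campaign excluding outliers beyond control limits, cut at about 13% in these data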
Tn6 DDE FP – DD(E)-Tn6 binding inhibition, primary FP screen; P02675; Fibrin DD(E) TRITC-Tn6 fluorescence polarization displacement; inhibition, % at 8.3 µM; hit rate 0.21% among 370,000; AID 720509;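 active = inhibition above a per-campaign cutoff: mean of compounds within control limits plus 3 SD, cut at about 15% in these data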;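 also: 0% = median of all compound wells on the plate and 100% = blocking peptide control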
CRFBP-R2 block – CRF-BP/CRF-R2 complex antagonism; HEK293 CRF-R2/CRF-BP, CRF-induced calcium fluorescence; hit rate 0.59% among 350,000; inhibition, % at 11.8 µM;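 active = inhibition of the ligand-induced calcium signal above about 50% at the single tested concentration, limit read from the data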
CendR NRP1 mod – NRP-1/CendR interaction modulation. O14786. FAM-RPARPAR peptide binding to NRP-1, fluorescence polarization. AID 602438. inhibition, % at 25 µM. hit rate 0.85% among 360,000;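 active = inhibition or corrected inhibition above about 18%, plus a signal ratio from 0.5 to 1.5, limit read from the data, passing the limit was not always enough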
Target sequence (O14786 whole entry, looked up): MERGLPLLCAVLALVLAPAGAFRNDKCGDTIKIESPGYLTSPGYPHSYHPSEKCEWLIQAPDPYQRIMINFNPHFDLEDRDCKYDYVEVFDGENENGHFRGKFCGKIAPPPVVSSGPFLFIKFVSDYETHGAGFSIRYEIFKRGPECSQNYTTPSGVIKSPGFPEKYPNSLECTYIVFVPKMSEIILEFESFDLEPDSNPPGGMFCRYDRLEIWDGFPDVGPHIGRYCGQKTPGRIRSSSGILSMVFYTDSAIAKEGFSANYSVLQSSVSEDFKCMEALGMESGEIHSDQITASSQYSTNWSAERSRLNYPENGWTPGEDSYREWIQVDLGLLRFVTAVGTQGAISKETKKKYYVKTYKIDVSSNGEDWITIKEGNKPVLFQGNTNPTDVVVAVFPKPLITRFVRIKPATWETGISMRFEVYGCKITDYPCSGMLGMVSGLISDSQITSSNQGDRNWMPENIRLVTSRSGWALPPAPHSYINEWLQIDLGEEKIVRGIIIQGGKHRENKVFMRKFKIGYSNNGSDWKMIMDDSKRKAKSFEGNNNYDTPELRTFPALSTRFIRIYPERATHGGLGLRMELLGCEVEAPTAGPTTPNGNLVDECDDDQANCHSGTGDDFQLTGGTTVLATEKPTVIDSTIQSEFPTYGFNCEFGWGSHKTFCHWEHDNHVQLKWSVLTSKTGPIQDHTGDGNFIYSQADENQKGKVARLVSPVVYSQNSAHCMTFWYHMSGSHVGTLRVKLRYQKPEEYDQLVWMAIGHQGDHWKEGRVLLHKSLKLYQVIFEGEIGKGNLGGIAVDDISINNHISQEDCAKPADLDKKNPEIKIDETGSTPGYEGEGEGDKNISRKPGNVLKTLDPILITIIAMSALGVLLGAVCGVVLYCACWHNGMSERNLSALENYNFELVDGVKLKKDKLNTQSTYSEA
Tn7 DDE FP – disrupts Tn7 cyclic peptide binding to fibrin D-Dimer-E complex. FP displacement of FITC-Tn7 peptide from fibrin DD(E); 0% = median of compound wells per plate. P02675. inhibition, % at 8.3 µM. hit rate 0.13% among 370,000. AID 720508;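 active = inhibition above the mean of compounds falling within the control limits plus 3 SD of them, cut at about 14% in these data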;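 also: 0% = plate median of compound wells and 100% = 10 µM Aha-Tn7 peptide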
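Also added: labelled Tn7 tracer, 0.1 µM; Assay system: human fibrin DD(E) protein; Amount: 2 µM fibrin DD(E); Schedule: 10 min compound pre-incubation, 3 h probe incubation at room temperature; Repeats: one replicate per compound; Read-out basis: percent inhibition; Measured by: fluorescence polarization of the labelled Tn7 tracer.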
CRFBP-R2 agonist – CRF-BP/CRF-R2 complex agonism; HEK293 CRF-R2/CRF-BP, calcium dye fluorescence (FLIPR); percent of saturating CRF peptide response; activation, % at 13.2 µM; hit rate 0.46% among 350,000; AID 588473;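 active = activation of at least 50%, plus an integration ratio under a set limit after plate pattern correction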;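 also: plate controls were neutral control wells without compound for no effect and CRF at EC100 for full effect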
DDE Tn7 confirm – DD(E)-Tn7 binding inhibition, FP confirmation. AID 720628. hit rate 5% among 460. inhibition, % at 8.3 µM. FP displacement of TRITC-Tn7 peptide from DD(E); 0% set at plate's compound-well median. shares compounds with Tn7 DDE FP;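 active = inhibition above the campaign cutoff, the mean of compounds within control limits plus 3 SD, cut at about 14% in these data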;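 also: 100% = median FP of high control wells holding Aha-Tn7 inhibitor peptide; displacers lower polarization since freed probe rises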
Tn7 DDE ctr – counter-screen hit for Tn7 peptide-fibrin DD(E) binding disruption | shares compounds with Tn7 DDE FP | TRITC-Tn7 probe displacement, fluorescence polarization | inhibition, % at 8.3 µM | hit rate 3% among 460 | AID 720633;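 active = inhibition above the cutoff, the mean of compounds lying between the control bounds plus 3 SD of those compounds, cut at about 17% in these data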;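 also: 0% = median of compound sample wells and 100% = excess unlabeled Aha-Tn7 peptide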
Numbers without * were called inactive; x = not tested or not shown. Only some compounds are listed: those with a hit (about 2.9% of all), similar ones and a draw of the others.

SMILES | KLK7 zymogen act | Tn6 DDE FP | CRFBP-R2 block | CendR NRP1 mod | Tn7 DDE FP | CRFBP-R2 agonist | DDE Tn7 confirm | Tn7 DDE ctr
COCCn1c(COc2cccc(OC)c2)nnc1SCC(=O)NC1CCCCC1 | 0.1 | 1.5 | 3.5 | 2.8 | 18.6* | 1.5 | -3.4 | -4.3
CN(C)C(=O)Nc1ccccc1 | 0.3 | 5.6 | 0.7 | 2.9 | 2.8 | -0.5 | x | x
CN(C(=O)C1CCN(c2cncnc2)CC1)C1CCCCC1 | 0.8 | -3.4 | x | x | -4.8 | x | x | x
Cc1ccc(C2C(C(=O)c3cccs3)=C(O)C(=O)N2c2nnc(C)s2)cc1 (stereo not drawn) | 1.6 | -4.3 | -74.9 | 132.5 | 31.6* | 134.3* | 3.3 | -1.1
Fc1ccc(C(c2nnnn2C2CCCC2)N2CCN(Cc3ccncc3)CC2)cc1 (stereo not drawn) | -0.2 | 7.4 | 12.9 | 10.6 | 0.1 | 0.4 | x | x
CN(Cc1ccc(F)cc1)C(=O)CN1C(=O)C2(OCCCO2)c2ccccc21 | 0.1 | 10.6 | x | x | 6.0 | x | x | x
COc1ccc(N2CCN(C(=O)C3CCN(S(=O)(=O)c4ccccc4)CC3)CC2)cc1 | 0.2 | 4.1 | -11.0 | 18.4 | -4.9 | 0.9 | x | x
Cc1cc2nc3c(=O)[nH]c(=O)[nH]c3nc2c([N+](=O)[O-])c1N | 0.9 | -5.7 | -22.6 | 132.3 | 31.2* | 59.7* | 11.3 | 7.1
C[C@H]1[C@@H](NC(=O)c2cccc(N(C)C)c2)CC[C@@]23CCCN2C(=O)CCC[C@@H]13 | x | 2.7 | x | x | -0.6 | x | x | x
c1ccc(-c2cc(-c3ccccc3)n3ncnc3n2)cc1 | 0.5 | 7.3 | -10.1 | -7.1 | 3.9 | -1.8 | x | x
Cc1ccc(-c2nnc(N(C)C(=O)C3CCCO3)s2)cn1 (stereo not drawn) | 2.6 | -1.2 | 0.1 | -20.1 | -1.1 | -0.4 | x | x
Cc1cc(C)cc(N(CC(=O)NC2CCC(C)CC2)S(=O)(=O)c2cccs2)c1 (stereo not drawn) | 0.7 | -3.5 | x | x | -4.3 | x | x | x
COc1ccc(-c2cc(=O)oc3cc(OCC(=O)N(C)C)ccc23)cc1 | 3.7 | -4.3 | 4.3 | 1.5 | -5.0 | 0.0 | x | x
CCN(CC)S(=O)(=O)c1cccc(-c2nnc(SCc3ncc(-c4ccccc4)o3)n2C)c1 | 0.2 | 5.0 | 18.8 | 3.7 | 14.8* | -1.3 | -3.5 | -9.9
O=C(CSc1nnc(NC(=O)C2CC(=O)N(c3ccc(F)cc3)C2)s1)NC1CCCC1 (stereo not drawn) | 0.2 | 10.3 | 3.0 | -9.6 | 13.9* | 1.0 | 9.0 | 3.9
C#CCN1CC(COc2ccccc2)Oc2cccc(Oc3ccc(OC)cc3)c2S1(=O)=O (stereo not drawn) | 0.3 | -2.7 | x | x | 14.2* | x | -4.2 | -10.2
CCOC(=O)c1csc(NC(=O)c2ccc(OC)c(OC)c2)n1 | -0.1 | 9.1 | 1.8 | -0.2 | -2.8 | 0.4 | x | x
COc1ccc([C@H]2N[C@]3(CCCN(Cc4ccc(C(F)(F)F)cc4)C3=O)[C@H]3C(=O)N(Cc4ccccc4)C(=O)[C@@H]23)cc1 | -0.2 | 0.2 | -2.8 | 5.5 | 16.6* | 4.4 | 7.8 | 6.6
COc1ccc(Cn2nnnc2C(c2ccc3ncccc3c2)N2CCN(C3CCCCC3)CC2)cc1 (stereo not drawn) | 0.3 | 4.5 | 9.0 | -7.9 | 14.3* | -0.1 | 0.3 | 1.2
CC(=O)Nc1cc(-c2ccccc2N(C)C)cn2c(-c3cccc(C(F)(F)F)c3)cnc12 | 2.9 | 2.9 | x | 127.7 | 21.4* | x | -2.7 | -1.2
CCOC(=O)N1C(=O)C[C@](Sc2ccc(OC)cc2)(C(=O)N2CCN(c3ncccn3)CC2)[C@H]1c1ccc(OC)cc1 | 0.5 | -7.4 | x | x | 3.5 | x | x | x
COc1ccc(CCC(=O)N2CCN(c3ccccc3)CC2)cc1OC | -0.1 | 1.4 | -73.1 | 3.9 | 15.3* | -1.0 | -2.8 | -14.4
CCOCCCNC(=S)N1CCC(C(=O)c2ccc(C)cc2)CC1 | -0.3 | 2.1 | -2.1 | 0.0 | 14.1* | -3.3 | 1.3 | -3.5
COc1ccc(-c2cn3c(C)c(C(=O)Nc4cccc(NC(C)=O)c4)sc3n2)cc1 | -1.2 | -3.5 | -15.1 | -10.5 | 14.1* | 2.2 | 4.8 | -5.3
O=C(Nc1ccc(Cl)c(Cl)c1)C1CCCN1S(=O)(=O)c1cccc2cccnc12 (stereo not drawn) | 0.0 | -5.1 | x | x | -1.5 | x | x | x
SMILES | KLK7 zymogen act | Tn6 DDE FP | CRFBP-R2 block | CendR NRP1 mod | Tn7 DDE FP | CRFBP-R2 agonist | DDE Tn7 confirm | Tn7 DDE ctr
O=C(OCCN1C(=O)c2cccc3c(N4CCOCC4)ccc(c23)C1=O)c1ccccc1Cl | -30.1 | -1.9 | -164.5 | 74.8 | 32.9* | 170.1* | -2.0 | -6.4
CC1(c2ccccc2)NC(=O)N(CC(=O)Nc2ccc(N3CCOCC3)cc2N2CCOCC2)C1=O (stereo not drawn) | 0.2 | -1.8 | 0.8 | 2.1 | 13.8* | 6.7 | 7.0 | 4.9
Cc1cc(NC(=O)COC(=O)c2ccc(OC(F)(F)F)cc2)no1 | -0.5 | 3.3 | -9.5 | 2.9 | 16.4* | 0.8 | 8.1 | 2.2
C[C@@H]1C[C@H](O)CCCCCC(=O)Cc2cc(O)cc(O)c2C(=O)O1 | 0.3 | 3.0 | x | x | -2.8 | x | x | x
C=CCNC(=O)CN(CCc1ccccc1)S(=O)(=O)c1ccccc1 | -0.9 | -0.7 | -9.3 | -0.4 | 15.8* | -0.5 | 3.1 | -4.0
COC(=O)C1=C(C)N(C)C(=NCC2CC2)NC1c1ccccc1 (stereo not drawn) | -0.4 | 1.4 | x | x | 3.8 | x | x | x
Cc1cccc(NC(=O)c2cc(Cl)ccc2[N+](=O)[O-])c1 | 0.1 | 2.2 | 18.4 | 3.1 | 14.0* | -1.2 | -0.3 | -1.3
Cc1ccc(S(=O)(=O)/N=C(/c2ccc(F)cc2)N2CCOCC2)cc1 | 0.2 | -7.4 | -1.1 | 23.7 | 2.4 | -2.3 | x | x
O=S1(=O)c2ccc(Br)cc2OCCC2CCCCN21 (stereo not drawn) | 0.1 | 5.0 | x | x | -0.3 | x | x | x
COc1cccc(NC(=O)Nc2nc3ncccn3c2-c2ccc(C)cc2)c1 | -1.5 | -2.8 | x | x | 6.5 | x | x | x
O=C(Cn1c(-c2cncs2)nc2ccccc21)N1CCOCC1 | -0.3 | -3.4 | x | x | 2.9 | x | x | x
O=C(CSc1nnc(-c2cccs2)o1)c1cccc([N+](=O)[O-])c1 | 0.5 | -5.9 | x | x | -3.5 | x | x | x
O=C(O)C1C2CCC1C(O)C2 (stereo not drawn) | 0.3 | 9.8 | -10.9 | 6.6 | 17.1* | 2.8 | 0.8 | 1.9
O=C1CCCc2cc3c(cc21)CC1(C3)Cc2cc3c(cc2C1)C(=O)CCC3 | 0.5 | 5.2 | -24.0 | -11.3 | 14.1* | 1.7 | 8.2 | 1.9
COc1ccc(-n2nnnc2CNC(=O)C2CC(=O)N(c3ccc(F)cc3)C2)cc1 (stereo not drawn) | 0.3 | -0.9 | 15.7 | -9.2 | 14.3* | -2.3 | 6.6 | 0.2

Assay outcomes deposited in PubChem BioAssay by several laboratories.
